Reference: PubChem BioAssay
Activity calls are given as the source filed them.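 The calls were made as follows, unless noted: active = viability loss from added drug above about 55%, and viability with drug at most 40%, in both replicates (limit read from the data, passing the limit was not always enough); inconclusive = both conditions met in only one replicate; inactive = neither replicate meets both conditions.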

Tests used:
[1] = reducers of endogenous Her2 protein level, primary screen, SKBR3 breast tumor cells, AlphaScreen, ATP viability (AID 461;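 active = Her2 level under about 52% in both replicate screens, with viability over 70% of control, limit read from the data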;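 as to Her2 level: lower value means less Her2 protein in the cells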;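 as to viability: percent of carrier control wells set as 100% viability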); details: 18-24 h, measured here: SKBR3 viability, ATP luminescence, at 10 µM
[2] = biological target: Receptor tyrosine-protein kinase erbB-2 (Homo sapiens) (UniProt P04626); assay: as above; details: 18-24 h, at 10 µM, stronger effect = lower value
Sequence of Receptor tyrosine-protein kinase erbB-2 (Homo sapiens) (P04626 whole entry, looked up): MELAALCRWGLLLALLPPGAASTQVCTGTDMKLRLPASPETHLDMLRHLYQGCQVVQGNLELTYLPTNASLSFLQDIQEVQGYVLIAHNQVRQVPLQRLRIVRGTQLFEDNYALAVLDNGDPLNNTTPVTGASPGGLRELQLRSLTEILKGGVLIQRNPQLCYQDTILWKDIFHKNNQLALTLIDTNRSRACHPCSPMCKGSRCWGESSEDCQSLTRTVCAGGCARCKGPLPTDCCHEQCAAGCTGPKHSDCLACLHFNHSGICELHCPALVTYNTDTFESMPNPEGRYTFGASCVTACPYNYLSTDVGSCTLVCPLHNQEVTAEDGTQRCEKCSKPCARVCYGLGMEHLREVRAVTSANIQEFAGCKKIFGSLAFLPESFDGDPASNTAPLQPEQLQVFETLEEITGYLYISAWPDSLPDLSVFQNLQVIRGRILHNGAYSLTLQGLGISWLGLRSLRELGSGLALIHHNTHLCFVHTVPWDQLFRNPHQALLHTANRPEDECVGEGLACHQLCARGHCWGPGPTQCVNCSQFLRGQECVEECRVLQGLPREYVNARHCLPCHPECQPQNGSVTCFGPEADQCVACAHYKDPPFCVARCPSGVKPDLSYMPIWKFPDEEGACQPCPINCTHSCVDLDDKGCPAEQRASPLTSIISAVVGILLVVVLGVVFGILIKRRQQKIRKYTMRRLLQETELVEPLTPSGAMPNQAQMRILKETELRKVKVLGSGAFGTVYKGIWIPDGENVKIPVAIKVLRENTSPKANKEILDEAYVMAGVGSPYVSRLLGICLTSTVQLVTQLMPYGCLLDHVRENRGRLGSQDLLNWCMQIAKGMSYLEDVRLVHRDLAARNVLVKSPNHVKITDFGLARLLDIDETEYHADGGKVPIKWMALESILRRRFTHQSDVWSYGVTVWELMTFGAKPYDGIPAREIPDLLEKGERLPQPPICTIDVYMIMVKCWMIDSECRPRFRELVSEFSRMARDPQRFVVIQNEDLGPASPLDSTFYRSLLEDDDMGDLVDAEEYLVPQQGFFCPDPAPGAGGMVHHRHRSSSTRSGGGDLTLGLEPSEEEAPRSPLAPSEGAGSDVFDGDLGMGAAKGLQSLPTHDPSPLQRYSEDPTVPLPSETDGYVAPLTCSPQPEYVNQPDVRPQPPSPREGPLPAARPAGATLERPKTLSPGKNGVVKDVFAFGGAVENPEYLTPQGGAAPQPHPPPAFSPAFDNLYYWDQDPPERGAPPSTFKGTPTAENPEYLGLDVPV

[3] = SK-BR-3 cell growth inhibitors, pilot screen, 24 h, human (AID 572;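 active = viability at or below 10% of carrier control in both of two separate runs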;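 also: compound exposure lasted between 18 and 24 h rather than exactly 24 h; 100% = carrier-treated control wells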); details: SK-BR-3 viability, CellTiter-Glo luminescence, at 10 µM, stronger effect = lower value
[4] = HUVEC growth inhibition – cell-based, human, primary screen (AID 575;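 active = viability at or below 30% in both replicate assays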;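 also: 100% = median of untreated cell wells with 0.1% DMSO on each plate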); details: HUVEC proliferation, CellTiter-Glo luminescence, 72 h; at 10 µM; stronger effect = lower value
Summary of the method: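 Test system: primary human umbilical vein endothelial cells. Quantity: 1250 cells/well. Compound: single 10 µM dose, 0.1% DMSO, from 5x medium stock. Timing: 72 h treatment at 37 °C. Detection: ATP-based CellTiter-Glo luminescent read. Benchmarks: vehicle and MePR control wells. Format: 384-well plates coated with collagen.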

[5] = growth inhibitors of H69AR lung tumor, primary screen, human, duplicate replicates (AID 580;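 active = viability at or under a set limit in both replicates, limit being median viability minus 3 SD, cut at about 48% in these data, passing the limit was not always enough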;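 also: 100% = mean luminescence of untreated wells and 0% = no signal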); details: H69AR lung tumor cells viability, ATP luminescence, 72 h; at 10 µM; stronger effect = lower value
[6] = reversal of MRP1-mediated doxorubicin resistance, pilot screen, H69AR cells, doxorubicin co-treatment (AID 601); details: CellTiter-Glo, 72 h, at 10 µM; for differential viability (reversal): stronger effect = higher value
[7] = 384-well plate pilot, post-Golgi transport modulator project, inhibition of yeast transport mutant growth (AID 636; in the data active = inhibition above about 31%); details: absorbance 615 nm, about 18 h, stronger effect = higher value
[8] = growth suppression of yeast trafficking mutant, preliminary HTS, modulators of trafficking downstream of Golgi apparatus project, 1536-format plate, OD 615 nm (AID 637; in the data active = inhibition above about 30%); details: yeast transport mutant growth, absorbance 615 nm, 18 h; stronger effect = higher value
[9] = H69AR cells + 2 uM doxorubicin, measured here: viability with 2 uM doxorubicin, stronger effect = lower value
[10] = H69AR cells, compound alone cytotoxicity

| SMILES | viability [1] [%] | Her2 level [2] | viability [3] | viability [4] | viability [5] | differential viability (reversal) ([6]; H69AR cells + 2 uM doxorubicin) | viability [6, 9] [%] | viability [6, 10] [%] | inhibition [7] | inhibition [8] |
| --- | --- | --- | --- | --- | --- | --- | --- | --- | --- | --- |
| CCOC(=O)N1CCN(C(=O)C2CC(=O)N(Cc3ccc(OC)cc3)C2)CC1 (stereo not given) | 96.5 | 91% (inactive) | 96.5% (inactive) | 112% (inactive) | 93.3% (inactive) | -3.47% (inactive) | 96.8 | 93.3 | -4.34% (inactive) | -1.45% (inactive) |
| O=C(Cn1ncc2c(=O)oc3ccccc3c21)NCC1CCCO1 (stereo not given) | 104 | 102% (inactive) | 104% (inactive) | 108% (inactive) | 94.8% (inactive) | -7.15% (inactive) | 102 | 94.8 | -3.59% (inactive) | -1.17% (inactive) |
| CCN(CC)CCN1C(=O)Cn2c(C)c(C)c3cccc1c32 | 108 | 92.5% (inactive) | 108% (inactive) | 95.7% (inactive) | 84.6% (inactive) | -1.94% (inactive) | 86.5 | 84.6 | -7.47% (inactive) | -1.75% (inactive) |
| COc1cc(OC)cc(C(=O)N2c3ccc(F)cc3CCC2C)c1 (stereo not given) | 94.5 | 89% (inactive) | 94.5% (inactive) | 112% (inactive) | 97.5% (inactive) | 6.82% (inactive) | 90.7 | 97.5 | -0.14% (inactive) | -3.02% (inactive) |
| Cc1cc(C(=O)NCc2ccc(S(N)(=O)=O)cc2)cs1 | 84.5 | 87.5% (inactive) | 84.5% (inactive) | 105% (inactive) | 104% (inactive) | 13% (inactive) | 90.7 | 104 | -5.73% (inactive) | 4.1% (inactive) |
| C=C(c1cccc2ccccc12)P(=O)(O)O | 116 | 99.5% (inactive) | 116% (inactive) | 104% (inactive) | 92.9% (inactive) | 6.39% (inactive) | 86.5 | 92.9 | -6.45% (inactive) | 4.75% (inactive) |
| COc1cccc(-c2cc(C(F)(F)F)n3ncc(C(=O)O)c3n2)c1 | 93 | 87.5% (inactive) | 93% (inactive) | 117% (inactive) | 108% (inactive) | 9.06% (inactive) | 98.8 | 108 | -3.2% (inactive) | -2.95% (inactive) |
| Cc1ccc(C(=O)OCC(=O)c2ccc(Cl)s2)s1 | 93.5 | 101% (inactive) | 93.5% (inactive) | 96% (inactive) | 97.4% (inactive) | 6.55% (inactive) | 90.8 | 97.4 | -0.93% (inactive) | -10.3% (inactive) |
| CC1CCCC(C)N1C(=O)COC(=O)c1ccc[nH]c1=O (stereo not given) | 102 | 86% (inactive) | 102% (inactive) | 95.9% (inactive) | 97.7% (inactive) | -5.21% (inactive) | 103 | 97.7 | -4.49% (inactive) | 1.67% (inactive) |
| O=C(Nc1ccc(N2CCN(Cc3ccccc3Cl)CC2)cc1)c1cccnc1 | 91 | 108% (inactive) | 91% (inactive) | 117% (inactive) | 103% (inactive) | 5.44% (inactive) | 98 | 103 | 2.16% (inactive) | 0.82% (inactive) |
| CCC(=O)N1CCc2cc(Br)cc(S(=O)(=O)N3CCCCCC3)c21 | 88.5 | 87% (inactive) | 88.5% (inactive) | 97.2% (inactive) | 95.5% (inactive) | 2.03% (inactive) | 93.4 | 95.5 | -3.03% (inactive) | 4.91% (inactive) |
| CC(=O)Nn1c(C)nnc1-n1nc(C)cc1C | 126 | 112% (inactive) | 126% (inactive) | 77.5% (inactive) | 97.8% (inactive) | 4.38% (inactive) | 93.4 | 97.8 | -1.95% (inactive) | -1.64% (inactive) |
| COC(=O)CN(c1nc(C)c(Cl)c(OC)n1)S(=O)(=O)c1ccc(C)cc1 | 117 | 104% (inactive) | 117% (inactive) | 86.9% (inactive) | 84.9% (inactive) | 2.96% (inactive) | 81.9 | 84.9 | -3.64% (inactive) | -2.86% (inactive) |
| CC(C)(C)OC(=O)NC(CCNC=C1C(=O)OC(C)(C)OC1=O)C(=O)O (stereo not given) | 105 | 92.5% (inactive) | 105% (inactive) | 104% (inactive) | 101% (inactive) | 11.6% (inactive) | 89.2 | 101 | -7.03% (inactive) | -3.5% (inactive) |
| CCn1c(C(=O)N2CCCC(C(=O)NCCCc3ccccc3)C2)cc2sccc21 (stereo not given) | 102 | 96.5% (inactive) | 102% (inactive) | 64.3% (inactive) | 96.7% (inactive) | 3.47% (inactive) | 93.2 | 96.7 | -2.08% (inactive) | -9.84% (inactive) |
| CC(C)CNC(=O)C1CC(=O)OC12CCCCC2 (stereo not given) | 100 | 95% (inactive) | 100% (inactive) | 112% (inactive) | 113% (inactive) | 22.3% (inactive) | 90.5 | 113 | -8.11% (inactive) | 4.92% (inactive) |
| CCN(C(=O)c1cc2cc3ccc(C)cc3nc2o1)c1ccc(OC)cc1 | 85.5 | 99.5% (inactive) | 85.5% (inactive) | 61% (inactive) | 83.1% (inactive) | -12.9% (inactive) | 96 | 83.1 | -6.27% (inactive) | -6.39% (inactive) |
| COc1ccc(C)cc1S(=O)(=O)N1CCN(Cc2ccccc2)CC1 | 98 | 94.5% (inactive) | 98% (inactive) | 96.1% (inactive) | 91.2% (inactive) | -1.38% (inactive) | 92.6 | 91.2 | -2.24% (inactive) | 1.13% (inactive) |
| O=C(CCn1c(=O)sc2ccccc21)Nc1nccs1 | 98.5 | 97% (inactive) | 98.5% (inactive) | 115% (inactive) | 108% (inactive) | 16.8% (inactive) | 91.5 | 108 | -2.6% (inactive) | -0.95% (inactive) |
| CCCc1ccc(S(=O)(=O)NCCc2ccncc2)cc1 | 96 | 91.5% (inactive) | 96% (inactive) | 85.4% (inactive) | 106% (inactive) | 16.6% (inactive) | 89.6 | 106 | -4.19% (inactive) | -1.27% (inactive) |
| CCCCSc1cc(C)nc2ncnn12 | 98.5 | 131% (inactive) | 98.5% (inactive) | 75.2% (inactive) | 99.7% (inactive) | -1.97% (inactive) | 102 | 99.7 | 5.71% (inactive) | -0.67% (inactive) |
| O=C(Nc1c(-c2ccccc2)nc2ccccn12)c1ccco1 | 95 | 106% (inactive) | 95% (inactive) | 109% (inactive) | 103% (inactive) | 16.5% (inactive) | 86.9 | 103 | -0.92% (inactive) | -4.55% (inactive) |
| O=C(CCN1CCOCC1)Nc1cccc(Br)c1 | 100 | 86% (inactive) | 100% (inactive) | 78.9% (inactive) | 92.9% (inactive) | 7.72% (inactive) | 85.2 | 92.9 | -5.47% (inactive) | -6.56% (inactive) |
| CCOC(=O)CSc1nnc(-c2ccc(S(=O)(=O)N3CCOCC3)cc2)n1-c1ccccc1 | 93 | 83.5% (inactive) | 93% (inactive) | 94.4% (inactive) | 105% (inactive) | 17.4% (inactive) | 87.7 | 105 | -1.97% (inactive) | 1.43% (inactive) |
| COc1cccc(OC)c1C(=O)n1nc(C)cc1C | 84.5 | 87% (inactive) | 84.5% (inactive) | 110% (inactive) | 98.8% (inactive) | 3.22% (inactive) | 95.5 | 98.8 | 1.18% (inactive) | 4.1% (inactive) |
| COc1ccc(C2CC(c3ccc(Cl)cc3)Nc3nc(NC(=O)c4ccco4)nn32)cc1 (stereo not given) | 90.5 | 78% (inactive) | 90.5% (inactive) | 66.3% (inactive) | 81.2% (inactive) | -9.39% (inactive) | 90.6 | 81.2 | -5.07% (inactive) | 2.46% (inactive) |
| COC(=O)C1=C(C)n2nnnc2NC1c1ccc(Cl)cc1 (stereo not given) | 92 | 107% (inactive) | 92% (inactive) | 90.4% (inactive) | 95.3% (inactive) | 8.47% (inactive) | 86.8 | 95.3 | -0.39% (inactive) | 1.83% (inactive) |
| O=C(CSc1ncccn1)c1ccccc1Br | 120 | 93.5% (inactive) | 120% (inactive) | 116% (inactive) | 90.7% (inactive) | -4.21% (inactive) | 94.9 | 90.7 | -6.32% (inactive) | -1.64% (inactive) |
